Experimental data reported in ChEMBL document CHEMBL3085682, “Santacruzamate A, a potent and selective histone deacetylase inhibitor from the Panamanian marine cyanobacterium cf. Symploca sp” (J Nat Prod, 2013).
pIC50: −log10 of the molar value. Values joined by “and” are separate entries in the source; they are usually repeats but may differ in a detail not shown here. Equal values may be shown once. Active and inactive are the calls of the source. No cut-off for these calls is given here.

Assays:
[1] = target: T1, Protein deacetylase HDAC6 (Homo sapiens, UniProt Q9UBN7); assay: Inhibition of human recombinant HDAC6 after 30 mins by fluorescence assay
T1 sequence (Q9UBN7 whole entry): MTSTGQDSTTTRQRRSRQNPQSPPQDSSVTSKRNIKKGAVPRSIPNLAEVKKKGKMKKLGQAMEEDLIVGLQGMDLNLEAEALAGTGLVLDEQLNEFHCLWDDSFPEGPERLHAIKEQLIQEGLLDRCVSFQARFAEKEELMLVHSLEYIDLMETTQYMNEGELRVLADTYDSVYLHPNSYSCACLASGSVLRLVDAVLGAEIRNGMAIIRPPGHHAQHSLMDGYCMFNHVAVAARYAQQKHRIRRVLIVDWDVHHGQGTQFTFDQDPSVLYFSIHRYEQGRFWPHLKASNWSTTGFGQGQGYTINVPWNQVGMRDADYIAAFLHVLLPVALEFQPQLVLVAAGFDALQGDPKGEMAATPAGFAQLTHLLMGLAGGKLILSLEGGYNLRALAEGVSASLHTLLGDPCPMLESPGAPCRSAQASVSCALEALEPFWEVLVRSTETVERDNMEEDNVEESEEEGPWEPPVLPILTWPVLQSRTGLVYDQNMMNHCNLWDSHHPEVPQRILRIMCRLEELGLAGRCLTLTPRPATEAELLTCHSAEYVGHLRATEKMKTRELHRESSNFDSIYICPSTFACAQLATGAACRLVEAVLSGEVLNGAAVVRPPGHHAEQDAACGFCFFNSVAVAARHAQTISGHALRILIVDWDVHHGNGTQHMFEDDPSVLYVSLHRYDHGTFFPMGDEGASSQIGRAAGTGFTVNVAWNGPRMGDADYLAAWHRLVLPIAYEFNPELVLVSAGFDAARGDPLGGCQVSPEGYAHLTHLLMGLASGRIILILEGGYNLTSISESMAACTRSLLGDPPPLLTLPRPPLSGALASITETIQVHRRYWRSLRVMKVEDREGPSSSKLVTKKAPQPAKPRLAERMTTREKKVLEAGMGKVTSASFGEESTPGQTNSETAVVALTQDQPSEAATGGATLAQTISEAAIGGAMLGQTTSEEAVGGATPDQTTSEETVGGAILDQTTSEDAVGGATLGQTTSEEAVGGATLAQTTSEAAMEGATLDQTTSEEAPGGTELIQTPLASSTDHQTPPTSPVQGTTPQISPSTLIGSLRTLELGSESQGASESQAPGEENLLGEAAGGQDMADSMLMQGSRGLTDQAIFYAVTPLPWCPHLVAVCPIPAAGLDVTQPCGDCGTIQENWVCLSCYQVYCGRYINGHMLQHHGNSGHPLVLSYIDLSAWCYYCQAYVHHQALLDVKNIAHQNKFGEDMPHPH

Histone deacetylase 4 [2] = target: T2, Histone deacetylase 4 (Homo sapiens, UniProt P56524); assay: Inhibition of human recombinant HDAC4 after 30 mins by fluorescence assay
T2 sequence (P56524 whole entry): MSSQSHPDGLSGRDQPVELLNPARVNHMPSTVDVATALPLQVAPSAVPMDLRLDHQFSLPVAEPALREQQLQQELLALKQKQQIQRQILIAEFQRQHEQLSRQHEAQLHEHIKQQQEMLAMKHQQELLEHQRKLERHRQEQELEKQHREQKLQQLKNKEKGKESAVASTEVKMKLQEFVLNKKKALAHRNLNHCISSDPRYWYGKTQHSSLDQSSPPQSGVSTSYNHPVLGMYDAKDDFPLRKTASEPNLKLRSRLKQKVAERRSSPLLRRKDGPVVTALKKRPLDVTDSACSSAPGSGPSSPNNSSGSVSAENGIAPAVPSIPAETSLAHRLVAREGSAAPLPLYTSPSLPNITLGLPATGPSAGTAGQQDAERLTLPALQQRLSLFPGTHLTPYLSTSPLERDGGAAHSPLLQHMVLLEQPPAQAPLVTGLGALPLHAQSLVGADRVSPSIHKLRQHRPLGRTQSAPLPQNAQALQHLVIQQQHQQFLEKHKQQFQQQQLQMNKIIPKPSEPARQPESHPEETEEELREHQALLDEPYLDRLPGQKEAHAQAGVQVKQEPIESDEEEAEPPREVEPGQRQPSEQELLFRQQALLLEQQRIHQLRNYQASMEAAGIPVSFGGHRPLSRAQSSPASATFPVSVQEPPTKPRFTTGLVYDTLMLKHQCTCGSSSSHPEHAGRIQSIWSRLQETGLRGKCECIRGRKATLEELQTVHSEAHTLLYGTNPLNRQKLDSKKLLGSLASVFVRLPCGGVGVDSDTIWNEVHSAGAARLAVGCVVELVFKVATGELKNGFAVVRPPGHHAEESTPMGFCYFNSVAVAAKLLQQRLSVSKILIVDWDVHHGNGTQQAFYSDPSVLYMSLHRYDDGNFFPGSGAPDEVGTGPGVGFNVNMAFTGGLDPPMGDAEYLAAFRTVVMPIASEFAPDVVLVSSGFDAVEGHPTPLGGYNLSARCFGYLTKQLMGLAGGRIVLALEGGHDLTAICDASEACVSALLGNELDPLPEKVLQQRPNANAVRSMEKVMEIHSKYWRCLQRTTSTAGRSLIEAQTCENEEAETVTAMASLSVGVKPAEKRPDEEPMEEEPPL
Procedure, shortened: (§1)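 Human recombinant HDAC isozyme with fluorogenic kit substrate, incubated with inhibitor 30 min at 37 °C. Deacetylation stopped by developer containing trichostatin A (1 μM final), then 15 min at room temperature. Fluorescence read at excitation 360 nm, emission 460 nm; percent inhibition, IC50 from nonlinear regression over varying concentrations; SAHA control.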

[3] = Cytotoxicity against human HDF after 72 hrs by MTS-PMS assay; conditions: HDF cells
Procedure, shortened: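 Dermal fibroblasts cultured in DMEM/F-12 with 40% FBS and 1% pen/strep; 5000 cells/well allowed to adhere 24 h at 37 °C, 5% CO2, then treated in triplicate at varying concentrations for 72 h. Antiproliferative readout by MTS–PMS; GI50 fitted by nonlinear regression; SAHA positive control.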

HCT-116 [4] = assay: Cytotoxicity against human HCT116 cells after 96 hrs by MTS-PMS assay; assay type: functional
HuT78 = assay: Cytotoxicity against human HUT78 cells after 72 hrs by MTS-PMS assay; assay type: functional
Procedure, shortened: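 HuT-78 maintained in Iscove's modified Dulbecco's medium, 20% FBS, 1% pen/strep, 1% L-glutamine; seeded in log phase at 50 000 cells/well, held 4 h at 37 °C, 5% CO2, then dosed in triplicate over a concentration range for 72 h. MTS–PMS readout; GI50 by nonlinear regression; SAHA positive control.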

Histone deacetylase 4 [5] = target: T2, Histone deacetylase 4; assay: Inhibition of human recombinant HDAC4 at 1 uM after 30 mins by fluorescence assay; procedure, shortened: as §1
Histone deacetylase 2 = Histone deacetylase 2 (Homo sapiens, UniProt Q92769); assay: Inhibition of human recombinant HDAC2 after 30 mins by fluorescence assay
Histone deacetylase 2, sequence (Q92769 whole entry): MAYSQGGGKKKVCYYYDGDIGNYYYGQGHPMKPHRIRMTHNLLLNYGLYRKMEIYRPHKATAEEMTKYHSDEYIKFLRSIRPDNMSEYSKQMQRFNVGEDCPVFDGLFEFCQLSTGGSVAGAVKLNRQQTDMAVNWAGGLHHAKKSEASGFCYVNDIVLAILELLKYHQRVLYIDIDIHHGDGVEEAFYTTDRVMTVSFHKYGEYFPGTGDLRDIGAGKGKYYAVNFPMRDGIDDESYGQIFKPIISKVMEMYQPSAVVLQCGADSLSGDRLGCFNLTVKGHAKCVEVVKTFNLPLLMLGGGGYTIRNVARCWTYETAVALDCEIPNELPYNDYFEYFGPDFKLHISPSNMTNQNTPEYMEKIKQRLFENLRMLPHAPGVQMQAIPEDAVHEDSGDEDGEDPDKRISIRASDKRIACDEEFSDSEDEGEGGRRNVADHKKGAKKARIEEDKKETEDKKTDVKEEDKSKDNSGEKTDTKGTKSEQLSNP

HCT-116 [6] = assay: Ratio of IC50 for human HCT116 cells to IC50 for human HUT78 cells; assay type: functional

| Compound | pIC50 [1] | pIC50 (Histone deacetylase 4 [2]) | GI50 at 72 h [3] [µM] | GI50 (HCT-116 [4]; Homo sapiens, HCT-116, 96 h) [µM] | GI50 (HuT78; Homo sapiens, HuT78, 72 h) [µM] | inhibition (Histone deacetylase 4 [5]) | pIC50 (Histone deacetylase 2) | Ratio IC50 (HCT-116 [6]) | GI50 (HCT-116 [4]) [µM] | GI50 (HuT78) [µM] |
| --- | --- | --- | --- | --- | --- | --- | --- | --- | --- | --- |
| O=C(CCCC(=O)NCCc1ccccc1)NO | 6.41 | < 6.00 | > 100 | 2.3 | 0.7 | Active | 8.46 |  |  |  |
| CCOC(=O)NCCCC(=O)NCCc1ccccc1 | 6.36 | < 6.00 | > 100 | 28.3 | 1.3 | Active | 9.95 and 9.92 | 20 | 29.4 | 1.4 |
